MIN6 prolif: inducers of beta-cell replication in MIN6 cells; MIN6 cells proliferation, ATPlite luminescence, 48 h; cells starved in 0.2% serum; 100% = growth in 10% serum; proliferation, % at 10 µM; 330,000 compounds, 0.29% hits;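 active = compounds whose signal lies at least 3.5 SD above the mean of all wells on their plate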;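 also: 0% = DMSO-treated cells in low-serum medium and 100% = 10% serum control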
MPTP block: inhibitors of mitochondrial permeability transition pore | inhibition, % at 10 µM | isolated mouse mitochondria, Ca2+ swelling absorbance, 30 min | 360,000 compounds, 1.4% hits;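 active = inhibition of 50% or more, scaled per plate between neutral and stimulator controls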;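 also: 0% = DMSO wells given calcium and 100% = 1 mM EGTA wells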
Exocytosis inh: lytic granule exocytosis inhibition; TALL-104 LAMP-1 surface exposure, flow cytometry; cells stimulated with thapsigargin and PMA; inhibition, % at 10 µM; 360,000 compounds, 0.66% hits; AID 651702;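 active = inhibition above about 55%, limit read from the data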
Apaf-1 inh: blocks human Apaf-1 apoptosome activity; 330,000 compounds, 0.71% hits; O14727; reconstituted apoptosome caspase-3 activity, DEVD-Rh110 fluorescence; inhibition, % at 20 µM; active = inhibition of at least 40% at 20 µM;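 also: plate controls were DMSO wells for no effect and DEVD-CHO caspase inhibitor wells for full effect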
Target sequence (O14727 whole entry, looked up): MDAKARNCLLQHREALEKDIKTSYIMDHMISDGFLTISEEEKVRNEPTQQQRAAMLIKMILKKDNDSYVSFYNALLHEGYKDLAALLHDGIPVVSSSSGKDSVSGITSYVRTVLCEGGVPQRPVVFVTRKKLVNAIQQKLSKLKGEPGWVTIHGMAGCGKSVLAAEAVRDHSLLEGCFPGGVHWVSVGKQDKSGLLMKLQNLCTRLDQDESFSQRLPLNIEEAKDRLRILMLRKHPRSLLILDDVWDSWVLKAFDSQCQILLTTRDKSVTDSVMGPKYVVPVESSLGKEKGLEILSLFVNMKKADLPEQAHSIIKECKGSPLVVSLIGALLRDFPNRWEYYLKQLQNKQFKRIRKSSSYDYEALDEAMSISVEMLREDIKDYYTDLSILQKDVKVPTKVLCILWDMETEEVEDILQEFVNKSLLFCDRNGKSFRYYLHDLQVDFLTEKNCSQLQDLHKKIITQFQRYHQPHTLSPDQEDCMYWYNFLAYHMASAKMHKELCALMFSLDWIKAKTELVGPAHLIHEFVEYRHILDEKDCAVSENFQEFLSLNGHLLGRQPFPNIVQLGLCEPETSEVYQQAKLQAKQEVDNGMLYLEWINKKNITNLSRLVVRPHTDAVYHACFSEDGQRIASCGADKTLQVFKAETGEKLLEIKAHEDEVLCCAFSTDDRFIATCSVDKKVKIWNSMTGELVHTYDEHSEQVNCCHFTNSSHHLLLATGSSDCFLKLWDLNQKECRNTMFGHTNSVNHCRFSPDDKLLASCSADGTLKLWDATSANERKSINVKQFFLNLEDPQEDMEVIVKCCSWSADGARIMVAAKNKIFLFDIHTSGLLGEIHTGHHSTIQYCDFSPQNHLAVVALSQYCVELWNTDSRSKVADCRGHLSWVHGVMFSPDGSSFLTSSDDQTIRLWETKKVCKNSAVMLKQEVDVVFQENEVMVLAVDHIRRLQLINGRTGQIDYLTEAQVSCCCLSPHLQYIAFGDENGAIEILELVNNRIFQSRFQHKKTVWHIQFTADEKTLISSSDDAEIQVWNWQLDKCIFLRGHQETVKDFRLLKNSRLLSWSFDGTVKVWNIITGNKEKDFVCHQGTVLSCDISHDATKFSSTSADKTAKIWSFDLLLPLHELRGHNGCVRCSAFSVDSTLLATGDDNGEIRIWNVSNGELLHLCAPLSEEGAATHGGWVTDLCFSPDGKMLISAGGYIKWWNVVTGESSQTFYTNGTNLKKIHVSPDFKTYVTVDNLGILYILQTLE
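Material: reconstituted apoptosome with Apaf-1, cytochrome c, caspase-9, procaspase-3, dATP / Buffer or medium: pH 7.5 Hepes buffer with CHAPS, BSA, DTT / Also added: cytochrome c with DEVD-Rh110 / Schedule: compound with Apaf-1, dATP, procaspase-3 30 min, then 50 min reaction, room temperature / Technique: rhodamine 110 fluorescence at Ex 480/Em 540 nm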
UBC13 polyUb: inhibitors of human UBC13 polyubiquitin chain formation; P61088; TR-FRET; inhibition, % at 20 µM; 330,000 compounds, 0.47% hits; AID 485273; in the data active = inhibition above about 45%, passing the limit was not always enough
iPSC survival up: increases survival of single human iPS cells; hiPSC single-cell survival, ATPlite luminescence; 100% = ROCK inhibitor wells, 0% = DMSO; survival enhancement, % at 20 µM; 360,000 compounds, 0.044% hits; in the data active = survival enhancement above about 18%;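 also: cells exposed to compounds for 16 hours before the ATP read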
MPTP counter: membrane potential counter-screen of mitochondrial pore inhibitors | shares compounds with MPTP block | isolated mitochondria, Rhodamine 123 fluorescence | inhibition, % at 10 µM | 5,000 compounds, 78% hits; in the data active = inhibition above about 22%;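 also: 0% = DMSO vehicle and 100% = positive control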
MPTP abs DR: MPTP inhibition, dose response swelling confirmation. shares compounds with MPTP block. isolated mitochondria swelling, absorbance. IC50, µM. 780 compounds, 58% hits; in the data active = IC50 below about 20 µM
MPTP cs DR: counter-screen for mitochondrial permeability transition pore inhibitors, dose response; shares compounds with MPTP block; isolated mitochondria counterscreen, fluorescence read-out; IC50, µM; 780 compounds, 49% hits; AID 651564; in the data active = IC50 below about 80 µM
* hit, by the source's call; i = inactive; . = no result shown. In the library only some 3% were active in any assay of this set; here they are far more common.

SMILES	MIN6 prolif	MPTP block	Exocytosis inh	Apaf-1 inh	UBC13 polyUb	iPSC survival up	MPTP counter	others
Cc1cc(C)c2nc(SCCc3ccccc3)nc(C)c2c1	-4	71*	-1	18	0	-1	-6	MPTP abs DR=i;MPTP cs DR=>80
COCCN(C(=O)COC(=O)c1ccc(-c2ccccc2)cc1)c1c(N)n(Cc2ccccc2)c(=O)[nH]c1=O	.	0	1	.	.	0	.
Cc1ccnc(NCc2cc(Cl)ccc2O)c1	.	1	0	.	.	0	.
O=C(Nc1ccc(Cl)cc1)N1CCC(c2ccccc2)C1 (stereo not drawn)	-4	86*	0	-3	5	-1	91*
CC(C)(C)c1ccc(Cn2c(=N)n(CC(O)c3ccco3)c3ccccc32)cc1 (stereo not drawn)	-7	56*	1	16	39	-1	21*
O=C(/C=C/c1cn(CC(O)CN2CCCCCC2)c2ccccc12)c1cccs1 (stereo not drawn)	0	80*	12	14	13	-4	-21
CCOC(=O)C(C)On1c(-c2cccc(Cl)c2)nc2ccc([N+](=O)[O-])cc21 (stereo not drawn)	-6	87*	6	24	1	-1	99*
Cc1cc(NC(=O)Nc2ccc(Cl)c(Cl)c2)n(-c2ccccc2)n1	-2	86*	-2	-1	8	0	87*
CCNC(=O)C1(C)CCCN(Cc2ccc(-n3ccnc3)cc2)C1 (stereo not drawn)	.	0	-4	.	.	-1	.
COCOCCn1cc(CN2CCS(=O)(=O)N(Cc3ccc(-c4ccc(OC)cc4)cc3)C(C)C2=O)nn1 (stereo not drawn)	.	-1	-6	.	.	0	.
CC(C)(C)OC(=O)NCCCCCc1cn(CC(=O)NCCCCCCCCCCC(=O)N2CCN(C(=O)OC(C)(C)C)CC2)nn1	-5	94*	0	3	-10	-2	-1	MPTP abs DR=2*;MPTP cs DR=<2.5*
O=[N+]([O-])c1cccc(NC(=S)Nc2nc(-c3ccccc3Cl)cs2)c1	-7	87*	-13	22	-9	1	76*
COC(=O)c1scc(S(=O)(=O)C(C)C)c1N/N=C(\C#N)C(=O)c1ccc(Cl)cc1	-3	73*	10	1	-14	0	78*
COCCNC(=O)C1Cc2c(ccc3ccccc23)O1 (stereo not drawn)	-4	-2	-3	2	-3	1	.
COc1ccc(-c2nc(CN3CCN(c4ncnc5ccccc45)CC3)c(C)o2)c(OC)c1	-5	66*	23	0	6	-2	29*
CC(C)Cc1ccc(C(C)C(=O)Nc2ccc(O)cc2)cc1 (stereo not drawn)	-6	73*	0	-1	-15	-3	38*
COC(=O)c1c(NC(=O)C2CCCCC2)sc2c1CCN(C(C)C)C2	-1	55*	-1	0	-2	5	-5	MPTP abs DR=i;MPTP cs DR=>80
Cc1cc(C(F)(F)F)c(C#N)c(SCC(=O)Nc2nc3cc(Br)ccc3s2)n1	-6	87*	3	4	-5	4	12	MPTP abs DR=16*;MPTP cs DR=3.2*
S=C(NCCC(c1ccccc1)c1ccccc1)Nc1cccc(Cl)c1	-6	98*	-1	24	-2	-5	87*
O=[N+]([O-])c1cccc(S(=O)(=O)NCc2ccncc2)c1	-3	82*	11	6	-2	0	60*
CCCCn1c(/C=N/Nc2nc3ccccc3[nH]2)nc2ccccc21	0	100*	6	7	-19	-1	84*
N#C/C(=C(/O)c1ccco1)c1nc2ccccc2s1	-3	5	13	9	-12	-1	.
CCOC(=O)c1sc(NC(=O)Nc2ccc(F)cc2)nc1C	0	73*	0	9	11	-2	84*
Cn1c(=O)c(Cc2ccccc2)c(O)c2ccccc21	2	-2	0	7	18	-1	.
Cc1[nH]n(-c2ccccc2)c(=O)c1-c1ccc(Cl)cc1	-2	1	3	10	-9	1	.
SMILES	MIN6 prolif	MPTP block	Exocytosis inh	Apaf-1 inh	UBC13 polyUb	iPSC survival up	MPTP counter	others
N#CCCn1c(-c2nonc2NC(=O)c2ccccc2Cl)nc2ccccc21	1	1	4	-2	20	0	.
Cc1ccc(OCc2cc(C(=O)N3CCC(C(O)C(C)C)CC3)no2)cc1C (stereo not drawn)	2	0	12	13	2	0	.
O=[N+]([O-])c1ccc(NC(=S)NCCc2ccc(Cl)cc2)cc1	-7	88*	7	11	7	-6	85*
CC(C)c1ccc(NC2CCCN(C(=O)c3ccc(N4CCOCC4)cc3)C2)cc1 (stereo not drawn)	-2	-1	-5	7	0	0	.
CCOC(=O)c1c(C)oc(NC(=O)COc2ccc(Cl)cc2C)c1C#N	0	70*	3	21	-9	-2	51*
CCN(CC)c1ccc(/C=N/N(c2ccccc2)c2ccccc2)c(O)c1	-3	97*	-1	10	-10	2	54*
Cc1n[nH]c(=O)c2c(NC(=O)CSc3ncccn3)oc(C)c12	-4	0	7	4	-9	0	.
COc1ccc(C(=O)c2sc(Nc3cccc(OC)c3)c(C(=O)Nc3cccc(C)c3C)c2N)cc1	-6	11	3	20	-20	-2	.
CC(=O)c1ccc(NC(=O)Nc2ccc(S(=O)(=O)N3CCCC3)cc2)cc1	-4	80*	-2	6	-11	0	93*
NNC(=O)c1ccc(N2CCc3ccccc32)c([N+](=O)[O-])c1	1	-1	6	11	-108	0	.
Cc1cccc(C(=O)Nc2ccccc2SCC(=O)Nc2ccc(C)c(Cl)c2)c1	-5	90*	-17	7	-11	0	83*
CCOC(=O)C(=O)Nc1ccc(F)cc1	0	0	7	-16	5	1	.
CCOC(=O)c1ccc(NC(=O)Nc2ccc(F)cc2)cc1	-3	97*	1	4	5	-1	85*
Cc1ccccc1NC(=O)CSc1nnc2ccc(-c3cccnc3)nn12	-5	-1	-10	10	-3	0	.
CCN(CC)CCOc1ncnc2c1oc1ccccc12	6	3	4	0	-11	4	.
CC(OC(=O)c1cccnc1Cl)C(=O)Nc1ccc2c(c1)OCO2 (stereo not drawn)	-1	-1	-1	3	3	0	.
COc1ccc(NC(=O)c2cc(S(=O)(=O)N3CCCCC3)ccc2C)cc1S(=O)(=O)N1CCOCC1	.	0	-3	.	.	0	.
CCCCc1cc(=O)oc2cc(OCc3cc(OC)c(OC)c(OC)c3)c(Cl)cc12	0	88*	0	15	18	23*	-4	MPTP abs DR=3*;MPTP cs DR=5*

Source: PubChem (several laboratories)
